miR-122 sensor = inhibitors of miR-122 in Huh7 cells; Huh7 miR-122 Renilla luciferase sensor, 48 h; neutral wells = 0, positive control = 100; activation (reporter increase), % at 12.5 µM; actives 0.3% (n = 340,000); AID 602342;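 active = mean replicate activation score at least 90 and every replicate individually at or above 90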;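 also: higher luciferase means less miR-122 activity so hits act as miR-122 inhibitors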
FGF22 binding = binders of recombinant human FGF22 by thermal shift; SYPRO orange fluorescence; percent of sucrose octasulfate shift, DMSO zero; activity (Tm shift, normalised), % at 9.99 µM; actives 1.5% (n = 340,000);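 active = mean Tm shift, scaled 0 neutral to 100 positive control, at about 1.3% or above, every replicate too, limit read from the data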
Target sequence (Q9HCT0 whole entry, looked up): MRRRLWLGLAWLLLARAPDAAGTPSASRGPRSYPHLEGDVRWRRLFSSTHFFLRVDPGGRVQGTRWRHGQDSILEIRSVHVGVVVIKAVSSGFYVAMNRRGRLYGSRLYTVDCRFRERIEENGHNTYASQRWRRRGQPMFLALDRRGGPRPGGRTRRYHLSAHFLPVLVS
E-sel inducer = E-selectin induction on HUVECs. P16581. HUVEC E-selectin immunofluorescence imaging; normalized: neutral wells 0, TNF-alpha wells 100. activation, % at 7.58 µM. actives 0.37% (n = 260,000). AID 686992;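 active = mean E-selectin-positive cell signal at least 10% of the positive control, reached in at least 60% of replicates, without over 20% cell loss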
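Test system: HUVEC; input: 3,000 HUVEC/well; measured by: immunofluorescence imaging; read-out: % PE-positive cells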
SIRT5 block = sirtuin-5 (human) deacylase inhibition; Purified SirT5, succinyl-peptide AMC, trypsin-coupled fluorescence; inhibition, % at 15 µM; actives 1.1% (n = 330,000); AID 652115; in the data active = inhibition above about 15%
S100A4 inh HTS = inhibitors of human S100A4 binding to myosin IIA peptide | P26447 | S100A4/TAMRA-MyoIIA peptide fluorescence polarization | inhibition, % at 10.7 µM | actives 0.14% (n = 360,000) | AID 652163;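 active = mean inhibition of at least 70% across replicates, with every replicate also reaching that level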
Target sequence (P26447 whole entry, looked up): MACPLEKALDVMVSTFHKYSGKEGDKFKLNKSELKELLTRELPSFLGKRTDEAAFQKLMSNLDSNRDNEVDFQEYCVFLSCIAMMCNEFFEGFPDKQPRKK
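Compound dosing: one dose per compound; test system: human S100A4 monomer with TAMRA-labelled myosin IIA peptide; probe or stimulus: TAMRA-labelled myosin IIA heavy-chain peptide probe, 5 nM; medium: HEPES buffer with Ca2+, pH 7.2; schedule: 5 min incubation before reading; benchmarks: neutral control DMSO, positive control TFP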
* marks the source's active call; other numbers are inactive results; [ ] = another dose, or the depositor's remark. The list is not random: actives were taken first. Their share in the collection is about 2.5%.

Results for CCNC(=O)C[C@@H]1CC[C@H]2[C@@H](COC[C@H](O)CN2C(=O)c2cc(Cl)cc(Cl)c2)O1 ?
miR-122 sensor: -3[16.7 µM]; FGF22 binding: 0; E-sel inducer: 0

What do the screens show for `Cc1cccc2c1CC(C)(C)N=C2C1=C(O)CCCC1=O`?
miR-122 sensor: -3

How did O=C(C1=C[C@@H](c2ccccc2)C[C@@H](OCc2ccc(CO)cc2)O1)N1CCCC1 do in these assays?
FGF22 binding: 0; SIRT5 block: -19; S100A4 inh HTS: 7

How did NC(=O)c1nn(-c2ccc(Cl)cc2Cl)c(=O)cc1O do in these assays?
FGF22 binding: 44*; SIRT5 block: 2; S100A4 inh HTS: -1

How did Cc1cccc(S(=O)(=O)N2C[C@@H](O)COC[C@@H]3O[C@@H](CC(=O)NCCCN4CCOCC4)CC[C@H]32)c1 do in these assays?
miR-122 sensor: -2[16.7 µM]; FGF22 binding: 0; E-sel inducer: 0; SIRT5 block: 1; S100A4 inh HTS: 12

How did Cc1noc(C)c1NC(=O)N(C)C[C@H]1OCCCC[C@H](C)Oc2ccc(NS(=O)(=O)c3ccc(F)cc3)cc2C(=O)N([C@H](C)CO)C[C@@H]1C do in these assays?
miR-122 sensor: 5[16.7 µM]; FGF22 binding: -1; E-sel inducer: 0; SIRT5 block: 4; S100A4 inh HTS: 134*

Results for N#Cc1nc(-c2ccccc2)oc1NCCCn1ccnc1 ?
miR-122 sensor: 2; FGF22 binding: 43*; E-sel inducer: 0; SIRT5 block: -20; S100A4 inh HTS: -29

Results for COc1ccc(S(=O)(=O)Nc2ccc3c(c2)C(=O)N([C@H](C)CO)C[C@H](C)[C@H](CN(C)C(=O)Nc2ccccc2)OCCCC[C@H](C)O3)cc1 ?
miR-122 sensor: -7[16.7 µM]; FGF22 binding: -1; E-sel inducer: 0; SIRT5 block: 1; S100A4 inh HTS: 108*

Results for C[C@@H]1CN([C@H](C)CO)C(=O)Cc2cc(NS(=O)(=O)c3ccc(Cl)cc3)ccc2O[C@@H]1CN(C)Cc1ccc(Oc2ccccc2)cc1 ?
miR-122 sensor: -1[16.7 µM]; FGF22 binding: 0; E-sel inducer: 0; SIRT5 block: 11; S100A4 inh HTS: -5

How did O=S(=O)(NCCc1ccncc1)c1cc(Br)ccc1F do in these assays?
miR-122 sensor: 124*

What do the screens show for `CC1CC(C)CN(C(=O)COC(=O)CCC(=O)c2cccs2)C1` (stereo not given)?
miR-122 sensor: -5; FGF22 binding: 44*; E-sel inducer: 1; S100A4 inh HTS: -15

How did C[C@H](CO)N1C[C@H](C)[C@@H](CN(C)C(=O)Nc2ccccc2)OCCCC[C@H](C)Oc2ccc(NS(=O)(=O)c3cn(C)cn3)cc2C1=O do in these assays?
miR-122 sensor: 4[16.7 µM]; FGF22 binding: 1; E-sel inducer: 0; SIRT5 block: 2; S100A4 inh HTS: 9

How did C[C@@H]1CCCCO[C@H](CN(C)Cc2ccc(C(F)(F)F)cc2)[C@@H](C)CN([C@@H](C)CO)C(=O)c2cc(NS(=O)(=O)c3ccc(F)cc3)ccc2O1 do in these assays?
miR-122 sensor: -7[16.7 µM]; FGF22 binding: -1; E-sel inducer: 1; SIRT5 block: 19*; S100A4 inh HTS: -6

How did Cc1cc(Cc2cc(C)c(N)cc2C)c(C)cc1N do in these assays?
miR-122 sensor: 0; FGF22 binding: 42; E-sel inducer: 2; SIRT5 block: 21*; S100A4 inh HTS: 3

Results for O=C(C1CCCC1)N1CCCCN2[C@H](CO)[C@H](c3ccc(C#CC4(O)CCCC4)cc3)[C@H]2C1 ?
miR-122 sensor: -26[16.7 µM]; FGF22 binding: 0; SIRT5 block: -26; S100A4 inh HTS: -10

How did Oc1ccc(/C=N/N=C/c2ccc(O)cc2)cc1 do in these assays?
miR-122 sensor: 13; FGF22 binding: 66*; SIRT5 block: 1; S100A4 inh HTS: 7

How did COc1cc(/C=C/C(=O)O)cc(S(=O)(=O)Nc2cc(S(=O)(=O)N3CCCCC3)ccc2Cl)c1OC do in these assays?
miR-122 sensor: 4; FGF22 binding: 0; E-sel inducer: 0; S100A4 inh HTS: -3

How did C[C@@H]1CN([C@H](C)CO)C(=O)Cc2cc(NC(=O)CCN3CCOCC3)ccc2O[C@@H]1CN(C)Cc1ccc2c(c1)OCO2 do in these assays?
miR-122 sensor: -5[16.7 µM]; FGF22 binding: 0; S100A4 inh HTS: 14

How did CCN(C(=O)CSc1nc2ccc([N+](=O)[O-])cc2s1)c1c(N)n(Cc2ccccc2)c(=O)[nH]c1=O do in these assays?
miR-122 sensor: -1; FGF22 binding: 0; E-sel inducer: 1; SIRT5 block: -1; S100A4 inh HTS: -3

Results for CN(CCC#N)c1ccc(C=C(C#N)c2ccc(Br)cc2)cc1 ?
FGF22 binding: 44*; E-sel inducer: 1; S100A4 inh HTS: 2

Source: PubChem
